Several values for one entry are separate records, joined by “and”; a condition that tells them apart may be missing. Equal entries are not always repeated.
Experiments:
Nucleic Acid [1] = experiment: Time constant describing the association profile of calf thymus DNA-drug complexes in 0.1 SHE buffer at 20 degree C after 2 min; assay type: nucleic-acid assay
Procedure, shortened: (§1)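 Stopped-flow association to sonicated calf thymus DNA (~10^6 MW) in 0.1 SHE at 20 °C. Final DNA 200 μM base pairs and final drug 10 μM (ratio 0.05); D/P also varied to 0.10 and 0.20. Absorbance followed at the drug's visible maximum. Traces deconvoluted into exponentials by curve stripping; at least six runs analysed separately and averaged. Amplitudes given as % of summed amplitudes.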

Nucleic Acid [2] = experiment: Time constant describing the association profile of calf thymus DNA-drug complexes in 0.1 SHE buffer at 20 degree C after 1 min; assay type: nucleic-acid assay; procedure, shortened: as §1
Nucleic Acid [3] = experiment: Percentage of the sum of the amplitudes in the kinetic experiment.; assay type: nucleic-acid assay; settings: Bos taurus
Nucleic Acid [4] = experiment: Association constant for binding to poly(dG-dC) DNA in 0.01 SHE buffer, measured by ethidium displacement method; assay type: nucleic-acid assay
Procedure, shortened: (§2)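 Ethidium displacement in 0.01 SHE buffer with poly(dA-dT) or poly(dG-dC). Association constants corrected for quenching.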

Nucleic Acid [5] = experiment: Time constant describing the association profile of calf thymus DNA-drug complexes in 0.1 SHE buffer at 20 degree C after 3 min; assay type: nucleic-acid assay; procedure, shortened: as §1
Nucleic Acid [6] = experiment: Free drug extinction coefficient in 0.1 SHE buffer at the concentration of 50 uM; 9.4 x 10 e-3 epcilonfor equilibrium binding to calf thymus DNA; settings: Bos taurus
Nucleic Acid [7] = experiment: (§3) Fraction of the observed equilibrium absorbance change accounted in the kinetic analysis.; assay type: nucleic-acid assay
Procedure, shortened: (§4)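 SDS-induced dissociation by stopped flow. Drug–calf thymus DNA complex (400 μM base pairs, 20 μM drug, 0.1 SHE) mixed 1:1 with 20 mM SDS (monomer) at 20 °C. Finals: 200 μM DNA, 10 μM drug, 10 mM SDS; D/P also 0.2. Absorbance followed at the visible maximum. Time constants and % amplitudes obtained from exponential fitting. Fraction = resolved amplitude over equilibrium absorbance change on SDS addition.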

Nucleic Acid [8] = experiment: Association constant for binding to poly(dA-dT) DNA in 0.01 SHE buffer, measured by ethidium displacement method; assay type: nucleic-acid assay; procedure, shortened: as §2
Nucleic Acid [9] = experiment: Free drug λmax in 0.1 SHE buffer at the concentration of 50 uM for equilibrium binding to calf thymus DNA
Nucleic Acid [10] = experiment: Association constant for binding to poly(dG-dC) DNA in 0.01 SHE buffer, measured by ethidium displacement method for equilibrium binding to calf thymus DNA; assay type: nucleic-acid assay
Nucleic Acid [11] = experiment: (§5) Time constant describing the dissociation profile of calf thymus DNA-drug complexes in 0.1 SHE buffer at 20 degree C; assay type: nucleic-acid assay; procedure, shortened: as §4
Nucleic Acid [12] = experiment: Association constant for binding to poly(dA-dT) DNA in 0.01 SHE buffer, measured by ethidium displacement method for equilibrium binding to calf thymus DNA; assay type: nucleic-acid assay
Nucleic Acid [13] = experiment: Time constant describing the dissociation profile of calf thymus DNA-drug complexes in 0.1 SHE buffer at 20 degree C.; assay type: nucleic-acid assay; procedure, shortened: as §4
Nucleic Acid [14] = experiment: as §5; assay type: nucleic-acid assay; remark: listed apart in the source
Procedure, shortened: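 Stopped-flow absorbance at 20 °C, read at the visible absorption maxima. The complex was 400 μM sonicated calf thymus DNA (nucleotide pairs) with 20 μM drug in 0.1 SHE, mixed with an equal volume of 20 mM SDS (monomer) in the same buffer. Final: 200 μM DNA bp, 10 μM drug, 10 mM SDS (1 drug : 20 bp). Exponential decay time constants were resolved.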

Nucleic Acid [15] = experiment: Percentage of the sum of the amplitudes evaluated in the kinetic experiment for binding of compound to a calf thymus DNA; settings: Bos taurus
Nucleic Acid [16] = experiment: (§6) Fraction of the observed equilibrium absorbance change accounted in the kinetic analysis off rates with DNA-ligand ratio.; assay type: nucleic-acid assay; settings: Bos taurus; procedure, shortened: as §4
Nucleic Acid [17] = experiment: Fraction of the observed equilibrium absorbance change accounted in the kinetic analysis or binding of compound to a (dG-dC)-DNA; assay type: nucleic-acid assay; settings: Bos taurus
Nucleic Acid [18] = experiment: Fraction of the observed equilibrium absorbance change accounted in the kinetic analysis or binding of compound to a (dA-dT)-DNA; assay type: functional; settings: Bos taurus
Nucleic Acid [19] = experiment: as §3; assay type: functional; settings: Bos taurus; procedure, shortened: as §4
Nucleic Acid [20] = experiment: Time constant describing the association profile was studied for binding of compound to a poly(dA-dT) DNA; assay type: nucleic-acid assay
Nucleic Acid [21] = experiment: (§7) Fraction of the observed equilibrium absorbance change accounted in the kinetic analysis on rates with DNA-ligand ratio.; assay type: functional; settings: Bos taurus
Nucleic Acid [22] = experiment: Time constant describing the dissociation profile was studied for binding of compound to a poly(dG-dC) DNA; assay type: nucleic-acid assay
Nucleic Acid [23] = experiment: Percentage of the sum of the amplitudes evaluated in the kinetic experiment for binding of compound to a (dI-dC)DNA; assay type: functional; settings: Bos taurus
Nucleic Acid [24] = experiment: Time constant describing the dissociation profile was studied for binding of compound to a poly(dA-dT) DNA; assay type: nucleic-acid assay
Nucleic Acid [25] = experiment: as §7; assay type: nucleic-acid assay; settings: Bos taurus
Nucleic Acid [26] = experiment: Time constant describing the association profile was studied for binding of compound to a (dA-dT)DNA; assay type: nucleic-acid assay
Nucleic Acid [27] = experiment: Fraction of the observed equilibrium absorbance change accounted in the kinetic analysis or binding of compound to a CT-DNA; assay type: functional; settings: Bos taurus; procedure, shortened: as §4
Nucleic Acid [28] = experiment: as §6; assay type: functional; settings: Bos taurus; procedure, shortened: as §4
Nucleic Acid [29] = experiment: Time constant describing the dissociation profile was studied for binding of compound to a (dA-dT)DNA; assay type: nucleic-acid assay
Nucleic Acid [30] = experiment: Percentage of the sum of the amplitudes evaluated in the kinetic experiment for binding of compound to a CT-DNA; assay type: nucleic-acid assay; settings: Bos taurus; procedure, shortened: as §4
Nucleic Acid [31] = experiment: Time constant describing the association profile was studied for variation on rates with DNA-ligand ratio.; assay type: nucleic-acid assay; procedure, shortened: as §1
Nucleic Acid [32] = experiment: Percentage of the sum of the amplitudes evaluated in the kinetic experiment on rates with DNA-ligand ratio.; assay type: functional; settings: Bos taurus; procedure, shortened: as §1
Nucleic Acid [33] = experiment: Percentage of the sum of the amplitudes evaluated in the kinetic experiment.; assay type: functional; settings: Bos taurus; procedure, shortened: as §4
Nucleic Acid [34] = experiment: Percentage of the sum of the amplitudes evaluated in the kinetic experiment; assay type: nucleic-acid assay; settings: Bos taurus
[35] = Fraction of the observed equilibrium absorbance change accounted in the kinetic analysis; procedure, shortened: as §4

Row | SMILES | Time constant (Nucleic Acid [1]) [ms] | Time constant (Nucleic Acid [2]) [ms] | k0 (Nucleic Acid [4]) [M⁻¹] | Time constant (Nucleic Acid [5]) [ms] | ε (×10^-3) (Nucleic Acid [6]) | Activity (Nucleic Acid [7]; Bos taurus) | k0 (Nucleic Acid [8]) [M⁻¹] | λmax (nm) (Nucleic Acid [9]) | also measured
1 | COc1cc(NS(C)(=O)=O)ccc1Nc1c2ccccc2nc2c(C(=O)NCCCN(C)C)cccc12 | 15 | 3 | 3.98e+06 | 66 | 11.6 | 79 and 92 | 2.34e+06 | 441 | Relative amplitude (Nucleic Acid [3]): 31% and 39% and 55%
2 | CN(C)CCNC(=O)c1cccc2c(N)c3ccccc3nc12 |  |  |  |  | 9.4 |  |  | 407 | T2 (Nucleic Acid [1]): 19 ms; k0 (Nucleic Acid [10]): 5e+07 M⁻¹; T1 (Nucleic Acid [11]): 6 ms; T2 (Nucleic Acid [11]): 28 ms; T3 (Nucleic Acid [11]): 86 ms; T4 (Nucleic Acid [11]): 428 ms; T1 (Nucleic Acid [2]): 4 ms; k0 (Nucleic Acid [12]): 2.24e+07 M⁻¹
3 | COc1cc(NS(C)(=O)=O)ccc1Nc1c2ccccc2nc2c(C(=O)NCCO)cccc12 | 31 | 4 | 2.4e+06 | 100 | 10.4 | 90 and 80 | 890000 | 441 | Time constant (Nucleic Acid [13]): 81 ms and 208 ms
4 | CNC(=O)c1cccc2c(Nc3ccc(NS(C)(=O)=O)cc3OC)c3ccccc3nc12 | 7 | 2 | 1.51e+06 |  | 11.6 | 54 and 79 | 350000 | 438 | Relative amplitude (Nucleic Acid [3]): 52% [middle of 4 runs]; Time constant (Nucleic Acid [13]): 11 ms and 29 ms
5 | COc1cc(NS(C)(=O)=O)ccc1Nc1c2ccccc2nc2ccccc12 |  |  | 260000 |  | 12.1 | 48 | 290000 | 434 | Time constant (Nucleic Acid [14]): 2 ms and 6 ms
6 | COc1cc(NS(C)(=O)=O)ccc1Nc1c2ccccc2nc2c(C(=O)NCCN(C)C)cccc12 | 24 | 5 | 6.6e+07 | 110 | 12.9 | 62 | 2.45e+07 | 442 | Relative amplitude (Nucleic Acid [15]): 64%; Activity (Nucleic Acid [16]): 95; Activity (Nucleic Acid [17]): 76 and 99; Activity (Nucleic Acid [18]): 25 and 70; Activity (Nucleic Acid [19]): 97; Time constant (Nucleic Acid [20]): 16 ms; Activity (Nucleic Acid [21]): 72; Time constant (Nucleic Acid [22]): 1640 ms and 3500 ms; Relative amplitude (Nucleic Acid [23]): 78%; Time constant (Nucleic Acid [24]): 38 ms; Activity (Nucleic Acid [25]): 62 and 60; Time constant (Nucleic Acid [26]): 3 ms; Activity (Nucleic Acid [27]): 62 and 97; Activity (Nucleic Acid [28]): 97; Time constant (Nucleic Acid [29]): 7 ms; Relative amplitude (Nucleic Acid [30]): 41%; Time constant (Nucleic Acid [31]): 5 ms
7 | COc1cc(NS(C)(=O)=O)ccc1Nc1c2ccccc2nc2c(C(=O)NCC(=O)NCCNCCO)cccc12 | 25 | 5 | 6.61e+07 | 93 | 12.3 |  | 2.82e+07 | 440 | Relative amplitude (Nucleic Acid [32]): 33% (2×) and 48% and 37%; Activity (Nucleic Acid [19]): 100; Activity (Nucleic Acid [21]): 66 and 65; Activity (Nucleic Acid [25]): 74; Activity (Nucleic Acid [7]): 66
8 | COc1cc(NS(C)(=O)=O)ccc1Nc1c2ccccc2nc2c(C(=O)NCCCO)cccc12 | 32 | 4 | 8.12e+06 | 95 | 10.9 | 85 and 72 | 950000 | 439 | Relative amplitude (Nucleic Acid [33]): 25% and 35%; Time constant (Nucleic Acid [13]): 58 ms and 157 ms
9 | COc1cc(NS(C)(=O)=O)ccc1Nc1c2ccccc2nc2c(C(=O)NCCNCCO)cccc12 | 18 | 3 | 4.9e+07 | 66 | 11.6 | 69 | 2.19e+07 | 441 | Activity (Nucleic Acid [19]): 100; Activity (Nucleic Acid [21]): 68; Activity (Nucleic Acid [25]): 69 and 60
10 | COc1cc(NS(C)(=O)=O)ccc1Nc1c2ccccc2nc2c(C(=O)NCC(O)CO)cccc12 (configuration not stated) | 40 | 8 | 3.71e+07 | 110 | 10.4 | 77 and 88 | 2.51e+06 | 425 | 
11 | Nc1c2ccccc2nc2ccccc12 |  |  |  |  | 10.1 |  |  | 399 | k0 (Nucleic Acid [10]): 1.4e+06 M⁻¹; T1 (Nucleic Acid [11]): 3 ms; T2 (Nucleic Acid [11]): 15 ms; k0 (Nucleic Acid [12]): 1.2e+06 M⁻¹; Relative amplitude (Nucleic Acid [34]): 15% and 12%; Activity [35]: 50
